In test [1] the test system is Rattus norvegicus. The test can be described thus: Antiinflammatory activity against carrageenan-induced paw edema in Wistar rat at 300 umol/kg, po after 3 hrs. Type of test: functional. In a few lines:
(§1)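 Fasted Wistar rats of both sexes (150–200 g) were dosed orally at 300 µmol/kg in 5% arabic gum in saline. One hour later they were injected subplantar with 0.1 mg/paw carrageenan, with saline in the contralateral paw. Paw volume was read by plethysmometer 3 h later as the difference between the paws. Results are % inhibition vs vehicle; ID50 is also given.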

In test [2] the test system is Mus musculus. The test can be described thus: Antiinflammatory activity against AA-induced ear edema in Swiss mouse at 300 umol/kg, po after 1 hr. The class given is functional. In a few lines: (§2)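 Fasted Swiss mice received an oral dose of 300 µmol/kg (5% arabic gum suspension) 1 h before topical challenge on the right ear (20 µl acetone): AA 500 µg/ear or TPA 2 µg/ear. The left ear got acetone. Ears were weighed from 7 mm punches 1 h after AA or 6 h after TPA. Inhibition = (C−T)/C×100 vs vehicle.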

The subject of test [3] is Mus musculus. The test can be described thus: Antihyperalgesic effect against formalin-induced pain in mouse at 100 umol/kg, po assessed as licking activity in inflammatory phase. Type of test: functional. The method in brief:
(§3)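 Mice injected subplantar in one hind paw with 20 µL 2.5% formalin; compounds given orally at 100 µmol/kg in 5% arabic gum 60 min before. Time spent licking or biting the injected paw was recorded, with the neurogenic phase at 0–5 min and the inflammatory phase at 15–30 min. Percent inhibition is vs vehicle (ANOVA/Dunnett).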

Test [4] has as its system Mus musculus. The test can be described thus: Antiinflammatory activity against TPA-induced ear edema in Swiss mouse at 300 umol/kg, po after 6 hrs. Type of test: functional. The method in brief: as §2
The test system of test [5] is Rattus norvegicus. The test can be described thus: Antiinflammatory activity against carrageenan-induced paw edema in Wistar rat. Type of test: functional. The note with it: read-out: ID50 (the source's name). The method in brief:
as §1

Test [6] concerns Mus musculus. The test can be described thus: Antihyperalgesic effect against formalin-induced pain in mouse at 100 umol/kg, po assessed as licking activity in neurogenic phase. The class given is functional. The method in brief:
as §3

In test [7] the test system is Radical scavenging activity. The test can be described thus: Antioxidant activity assessed as DPPH radical scavenging activity at 0.1 mM. Type of test: functional.
A short description of test [8]: Antioxidant activity assessed as hydroxyl radical degradation at 0.5 mM. Type of test: functional. The method in brief: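 2-Deoxy-D-ribose (10 mM) was incubated with Hepes pH 7.2 (10 mM), compound in DMSO (0.5 mM) and H2O2 (1 mM) for 1 h at 37 °C, started with Fe(NH4)2(SO4)2 10 µM. Results are % degradation vs vehicle.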
In test [9] the test system is T-cell. The test can be described thus: Induction of anti CD3-stimulated T-lymphocyte apoptosis after 48 hrs. Type of test: functional. In a few lines:
(§4)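 Nylon wool-enriched mouse splenic T cells (10^6/mL, DMEM + 1% nutridoma) were stimulated with anti-CD3 (145.2C11) plus PMA, with or without compound at 10 µM, for 48 h at 37 °C in 7% CO2. They were stained with FITC-annexin V (apoptosis) and 7-AAD (necrosis) and analysed by flow cytometry. Runs were in triplicate with at least 3 experiments.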

Test [10] in a line: Antioxidant activity assessed as superoxide degradation at 0.25 mM. Type of test: functional. In a few lines:
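The reaction was started with xanthine oxidase (~0.2 U/mL). Cytochrome c reduction was read spectrophotometrically at the Soret band as ΔA/min; % degradation is relative to vehicle.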

Test [11] relates to Mus musculus. The test can be described thus: Antinociceptive activity in Swiss mouse at 100 umol/kg, po assessed as increase in latency time. The class given is functional, organism-based. The method in brief: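 Hot plate held at 55 ± 1 °C. Swiss mice of both sexes (18–25 g), fasted 8 h, were given 100 µmol/kg orally. Latency to first paw licking or jumping was read at 0, 30, 60, 90 and 120 min, with a 25 s cut-off. Morphine 39.5 µmol/kg was the positive control; n = 7–10.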

A further test relates to Lymphocyte. The test can be described thus: Inhibition of lymphocyte proliferation. Type of test: functional, cell-based. In a few lines: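 Nylon wool-enriched splenic T cells in supplemented DMEM + 1% nutridoma were cultured in triplicate with soluble anti-CD3 (2% v/v 145.2C11) and PMA 0.5 ng/mL plus compound for 3 days at 37 °C in 7% CO2. [3H]thymidine (1.0 µCi/well) was added for the last 18 h and incorporation counted; at least 3 experiments.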

The target in test [12] is Cannabinoid receptor 1 (Mus musculus) (UniProt P47746). The test can be described thus: Displacement of [3H]SR141716A from CB1 cannabinoid receptor in Swiss mouse brain homogenate. Type of test: tissue-based. The method in brief: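 Swiss mouse (30–40 g) whole-brain membranes, 160 µg protein, were incubated with 10 nM [3H]SR141716A plus PMSF (FAAH inhibitor) in Tris/EDTA/MgCl2 buffer with fatty acid-free BSA, pH 7.4, for 1 h at 30 °C. Nonspecific binding was set with 100 µM AM281. Samples were filtered on PEI-treated filters and counted by scintillation; n = 5 animals.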
Chain of Cannabinoid receptor 1 (Mus musculus) (P47746 whole entry): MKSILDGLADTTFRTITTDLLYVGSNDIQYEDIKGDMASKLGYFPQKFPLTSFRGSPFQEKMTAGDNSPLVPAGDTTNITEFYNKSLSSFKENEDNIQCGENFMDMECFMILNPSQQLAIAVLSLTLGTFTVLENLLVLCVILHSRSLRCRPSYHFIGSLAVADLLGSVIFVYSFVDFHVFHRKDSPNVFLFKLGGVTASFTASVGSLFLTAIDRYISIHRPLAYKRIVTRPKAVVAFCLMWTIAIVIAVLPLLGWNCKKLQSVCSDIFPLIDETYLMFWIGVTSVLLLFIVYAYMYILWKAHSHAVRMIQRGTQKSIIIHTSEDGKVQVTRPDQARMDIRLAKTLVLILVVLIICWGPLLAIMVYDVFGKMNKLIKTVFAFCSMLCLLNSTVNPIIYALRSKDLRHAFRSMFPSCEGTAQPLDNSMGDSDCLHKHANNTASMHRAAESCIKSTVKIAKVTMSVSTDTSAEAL

The subject of test [13] is T-cell. The test can be described thus: Induction of anti CD3-stimulated T-lymphocyte necrosis after 48 hrs. The class given is functional. The method in brief:
as §4

Drawing on ChEMBL document CHEMBL1147162, “Synthesis, pharmacological evaluation and electrochemical studies of novel 6-nitro-3,4-methylenedioxyphenyl-N-acylhydrazone derivatives: Discovery of LASSBio-881, a new ligand of cannabinoid receptors” (2007), this text covers inhibition in vivo, ED50 and Activity for eleven molecules.

The source made the active and inactive calls.

With `O=C(N/N=C/c1ccco1)c1cc2c(cc1[N+](=O)[O-])OCO2`, the inhibition in vivo at 300 µmol/kg with Rattus norvegicus [1] was found to be 4.1%.
On the same count and under the same terms, to `O=C(N/N=C/c1ccncc1)c1cc2c(cc1[N+](=O)[O-])OCO2` belongs 13.3%.
As to `CS(=O)(=O)Nc1ccc([N+](=O)[O-])cc1Oc1ccccc1` [NIMESULIDE], the figures for the inhibition in vivo at 300 µmol/kg in the test on Mus musculus [2], with Rattus norvegicus [1] and in the test with Mus musculus [4] were 100%, 57.5% and -10.6%, respectively. Besides, the figures for the inhibition in vivo at 100 µmol/kg in the test with Mus musculus [3] and with Mus musculus [6] were 70.3% and 9.3%, respectively. For the same molecule, the ED50 with Rattus norvegicus [5] was found to be 22.7 µmol/kg.
On to `O=C(N/N=C/c1ccc[nH]1)c1cc2c(cc1[N+](=O)[O-])OCO2`, for which the inhibition in vivo at 300 µmol/kg with Rattus norvegicus [1] was found to be 20.9%.
For `CC(C)(C)c1cc(/C=N/NC(=O)c2ccc3c(c2)OCO3)cc(C(C)(C)C)c1O`, the Activity in test [7] is 45.7%; in test [8] it was 85.2%. Also, the inhibition in vivo at 300 µmol/kg with Mus musculus [2] was 26.7%; with Rattus norvegicus [1], 36.4%; in the test on Mus musculus [4], -19.6%. The inhibition in vivo at 100 µmol/kg in the test on Mus musculus [3] was 3.1%; with Mus musculus [6], 4.1%. Besides, the ED50 in the test on Rattus norvegicus [5] came out at 96.5 µmol/kg.
In the case of `O=C(N/N=C/c1cccs1)c1ccc2c(c1)OCO2`, the figures for the inhibition in vivo at 300 µmol/kg with Mus musculus [2], in the test with Rattus norvegicus [1] and in the test with Mus musculus [4] were -1.6%, 29.7% and -10.5%, respectively. The inhibition in vivo at 100 µmol/kg worked out at 48.6% in the test on Mus musculus [3] and 17.9% with Mus musculus [6]. In addition, the ED50 in the test on Rattus norvegicus [5] worked out at 14.3 µmol/kg.
Regarding `CC(C)(C)c1cc(/C=N/NC(=O)c2cc3c(cc2[N+](=O)[O-])OCO3)cc(C(C)(C)C)c1O`, the Activity is 32% in test [7]; 43.8% with T-cell [9]; -2.9% in test [10]; 84.6% in [8]; 71% in [12]; 0% in the test with T-cell [13]. The result in the test on Mus musculus [11] and in the test with Lymphocyte was Active. Also, the figures for the inhibition in vivo at 300 µmol/kg with Mus musculus [2], in the test on Rattus norvegicus [1] and in the test on Mus musculus [4] were 36%, 31.7% and 24.1%, respectively. Further, the values for the inhibition in vivo at 100 µmol/kg with Mus musculus [3] and with Mus musculus [6] were 13.4% and 44.5%, respectively. In addition, the ED50 with Rattus norvegicus [5] was 195 µmol/kg.
`O=C(N/N=C/c1cccs1)c1cc2c(cc1[N+](=O)[O-])OCO2`: in the test with Rattus norvegicus [1], the inhibition in vivo at 300 µmol/kg was 3.4%.
Turning to `O=C(N/N=C/c1ccccc1)c1cc2c(cc1[N+](=O)[O-])OCO2`, the Activity in test [7] came out at 7.49%; in test [10] it was 19.6%; in [8] it was 83.2%. In addition, in the test with Rattus norvegicus [1], the inhibition in vivo at 300 µmol/kg was 3.5%. For the same molecule, the inhibition in vivo at 100 µmol/kg with Mus musculus [3] is 1.5%; in the test with Mus musculus [6], -21.1%.
As to `O=C(N/N=C/c1ccccn1)c1cc2c(cc1[N+](=O)[O-])OCO2`, in the test on Rattus norvegicus [1], the inhibition in vivo at 300 µmol/kg is 22.8%.
On to `CCCCC/C=C\C/C=C\C/C=C\C/C=C\CCCC(=O)NCCO` [ANANDAMIDE], for which the Activity in the test with T-cell [9] was found to be 50.8%; in the test on T-cell [13], 0.1%.
